“And” between values parts separate entries of the source, which are not always exact repeats. Identical values can stand only once.
Test system: Fibroblast
Assay: Multiplex assay against human fibroblast
Format: toxicity, cell-based
Outline: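 Live cells were stained at seeding with Hoechst33342, BioTracker Green Microtubule Cytoskeleton Dye, MitoTracker Red and Annexin V Alexa Fluor 680. Following compound addition, they were imaged on a CQ1 microscope at 37°C and 5% CO2 and gated by CellPathfinder machine learning into Hoechst high-intensity objects or normal cells, with normal cells split into healthy, pyknosed or fragmented nuclei and pyknosed cells into mitotic or apoptotic. Tubulin, mitochondrial-mass and membrane-permeability phenotypes are per cents of healthy-nucleus cells.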

[1] = 12 h, 1 µM, compound concentration 1 uM, replicate 1
[2] = 12 h, 1 µM, compound concentration 1 uM, replicate 2
[3] = 12 h, 10 µM, compound concentration 10 uM, replicate 1
[4] = 12 h, 10 µM, compound concentration 10 uM, replicate 2
[5] = 24 h, 1 µM, compound concentration 1 uM, replicate 1
[6] = 24 h, 1 µM, compound concentration 1 uM, replicate 2
[7] = 24 h, 10 µM, compound concentration 10 uM, replicate 1
[8] = 24 h, 10 µM, compound concentration 10 uM, replicate 2
[9] = 48 h, 1 µM, compound concentration 1 uM, replicate 1
[10] = 48 h, 1 µM, compound concentration 1 uM, replicate 2
[11] = 48 h, 10 µM, compound concentration 10 uM, replicate 1
[12] = 48 h, 10 µM, compound concentration 10 uM, replicate 2

Cc1c(-c2ccc(O)cc2)n(Cc2ccc(OCCN3CCCCCC3)cc2)c2ccc(O)cc12 [BAZEDOXIFENE]
Population Apoptotic (%) [1]: 69%
Population Fragmented Nuclei (%) [1]: 27%
Population Healthy Nuclei (%) [1]: 33%
Population Hoechst High Intensity Objects (%) [1]: 13%
Population Membrane Permeable-Phenotype (%) [1]: 16%
Population Mitochondria Different-Phenotype (%) [1]: 19%
Population Mitotic Cells (%) [1]: 30%
Population Normal (%) [1]: 86%
Population Pyknosed Nuclei (%) [1]: 39%
Population Tubulin-Different-Phenotype (%) [1]: 58%
Total Cell Count [1]: 106
Population Apoptotic (%) [2]: 0%
Population Fragmented Nuclei (%) [2]: 13%
Population Healthy Nuclei (%) [2]: 81%
Population Hoechst High Intensity Objects (%) [2]: 10%
Population Membrane Permeable-Phenotype (%) [2]: 5%
Population Mitochondria Different-Phenotype (%) [2]: 20%
Population Mitotic Cells (%) [2]: 100%
Population Normal (%) [2]: 89%
Population Pyknosed Nuclei (%) [2]: 4%
Population Tubulin-Different-Phenotype (%) [2]: 17%
Total Cell Count [2]: 48
Population Apoptotic (%) [3]: 72%
Population Fragmented Nuclei (%) [3]: 27%
Population Healthy Nuclei (%) [3]: 36%
Population Hoechst High Intensity Objects (%) [3]: 26%
Population Membrane Permeable-Phenotype (%) [3]: 12%
Population Mitochondria Different-Phenotype (%) [3]: 35%
Population Mitotic Cells (%) [3]: 27%
Population Normal (%) [3]: 73%
Population Pyknosed Nuclei (%) [3]: 36%
Population Tubulin-Different-Phenotype (%) [3]: 85%
Total Cell Count [3]: 149
Population Apoptotic (%) [4]: 60%
Population Fragmented Nuclei (%) [4]: 7%
Population Healthy Nuclei (%) [4]: 56%
Population Hoechst High Intensity Objects (%) [4]: 2%
Population Membrane Permeable-Phenotype (%) [4]: 26%
Population Mitochondria Different-Phenotype (%) [4]: 100%
Population Mitotic Cells (%) [4]: 40%
Population Normal (%) [4]: 97%
Population Tubulin-Different-Phenotype (%) [4]: 100%
Total Cell Count [4]: 42
Population Apoptotic (%) [5]: 80%
Population Fragmented Nuclei (%) [5]: 27%
Population Healthy Nuclei (%) [5]: 49%
Population Hoechst High Intensity Objects (%) [5]: 14%
Population Membrane Permeable-Phenotype (%) [5]: 22%
Population Mitochondria Different-Phenotype (%) [5]: 8%
Population Mitotic Cells (%) [5]: 19%
Population Normal (%) [5]: 85%
Population Pyknosed Nuclei (%) [5]: 23%
Population Tubulin-Different-Phenotype (%) [5]: 46%
Total Cell Count [5]: 106
Population Apoptotic (%) [6]: 11%
Population Fragmented Nuclei (%) [6]: 8%
Population Healthy Nuclei (%) [6]: 75%
Population Hoechst High Intensity Objects (%) [6]: 3%
Population Membrane Permeable-Phenotype (%) [6]: 2%
Population Mitochondria Different-Phenotype (%) [6]: 6%
Population Mitotic Cells (%) [6]: 88%
Population Normal (%) [6]: 96%
Population Pyknosed Nuclei (%) [6]: 15%
Population Tubulin-Different-Phenotype (%) [6]: 15%
Total Cell Count [6]: 60
Population Apoptotic (%) [7]: 62%
Population Fragmented Nuclei (%) [7]: 20%
Population Healthy Nuclei (%) [7]: 37%
Population Hoechst High Intensity Objects (%) [7]: 23%
Population Membrane Permeable-Phenotype (%) [7]: 12%
Population Mitochondria Different-Phenotype (%) [7]: 71%
Population Mitotic Cells (%) [7]: 37%
Population Normal (%) [7]: 76%
Population Pyknosed Nuclei (%) [7]: 41%
Population Tubulin-Different-Phenotype (%) [7]: 84%
Total Cell Count [7]: 134
Population Apoptotic (%) [8]: 68%
Population Fragmented Nuclei (%) [8]: 22%
Population Healthy Nuclei (%) [8]: 30%
Population Hoechst High Intensity Objects (%) [8]: 20%
Population Membrane Permeable-Phenotype (%) [8]: 75%
Population Mitochondria Different-Phenotype (%) [8]: 100%
Population Mitotic Cells (%) [8]: 31%
Population Normal (%) [8]: 80%
Population Pyknosed Nuclei (%) [8]: 47%
Population Tubulin-Different-Phenotype (%) [8]: 100%
Total Cell Count [8]: 50
Population Apoptotic (%) [9]: 50%
Population Fragmented Nuclei (%) [9]: 42%
Population Healthy Nuclei (%) [9]: 51%
Population Hoechst High Intensity Objects (%) [9]: 14%
Population Membrane Permeable-Phenotype (%) [9]: 26%
Population Mitochondria Different-Phenotype (%) [9]: 4%
Population Mitotic Cells (%) [9]: 50%
Population Normal (%) [9]: 85%
Population Pyknosed Nuclei (%) [9]: 6%
Population Tubulin-Different-Phenotype (%) [9]: 44%
Total Cell Count [9]: 115
Population Apoptotic (%) [10]: 75%
Population Fragmented Nuclei (%) [10]: 27%
Population Healthy Nuclei (%) [10]: 68%
Population Hoechst High Intensity Objects (%) [10]: 16%
Population Membrane Permeable-Phenotype (%) [10]: 15%
Population Mitochondria Different-Phenotype (%) [10]: 1%
Population Mitotic Cells (%) [10]: 25%
Population Normal (%) [10]: 83%
Population Pyknosed Nuclei (%) [10]: 3%
Population Tubulin-Different-Phenotype (%) [10]: 46%
Total Cell Count [10]: 123
Population Apoptotic (%) [11]: 85%
Population Fragmented Nuclei (%) [11]: 39%
Population Healthy Nuclei (%) [11]: 29%
Population Hoechst High Intensity Objects (%) [11]: 18%
Population Membrane Permeable-Phenotype (%) [11]: 33%
Population Mitochondria Different-Phenotype (%) [11]: 55%
Population Mitotic Cells (%) [11]: 14%
Population Normal (%) [11]: 81%
Population Pyknosed Nuclei (%) [11]: 30%
Population Tubulin-Different-Phenotype (%) [11]: 81%
Total Cell Count [11]: 112
Population Apoptotic (%) [12]: 83%
Population Fragmented Nuclei (%) [12]: 42%
Population Healthy Nuclei (%) [12]: 37%
Population Hoechst High Intensity Objects (%) [12]: 35%
Population Membrane Permeable-Phenotype (%) [12]: 21%
Population Mitochondria Different-Phenotype (%) [12]: 47%
Population Mitotic Cells (%) [12]: 16%
Population Normal (%) [12]: 64%
Population Pyknosed Nuclei (%) [12]: 19%
Population Tubulin-Different-Phenotype (%) [12]: 65%
Total Cell Count [12]: 95

CNCc1ccc(-c2cc(-c3nc(-c4ccc(S(=O)(=O)C(C)C)cc4)cnc3N)on2)cc1 [BERZOSERTIB]
Population Apoptotic (%) [1]: 45% and 78%
Population Fragmented Nuclei (%) [1]: 22% and 31%
Population Hoechst High Intensity Objects (%) [1]: 63% and 99%
Population Membrane Permeable-Phenotype (%) [1]: 1%
Population Mitochondria Different-Phenotype (%) [1]: 0%
Population Mitotic Cells (%) [1]: 54% and 21%
Population Pyknosed Nuclei (%) [1]: 54% and 63%
Population Apoptotic (%) [2]: 47% and 100%
Population Fragmented Nuclei (%) [2]: 47% and 96%
Population Hoechst High Intensity Objects (%) [2]: 68% and 95%
Population Membrane Permeable-Phenotype (%) [2]: 14% and 0%
Population Mitochondria Different-Phenotype (%) [2]: 4%
Population Tubulin-Different-Phenotype (%) [2]: 0%
Population Apoptotic (%) [3]: 51% and 76%
Population Fragmented Nuclei (%) [3]: 24% and 41%
Population Healthy Nuclei (%) [3]: 21%
Population Hoechst High Intensity Objects (%) [3]: 64% and 99%
Population Membrane Permeable-Phenotype (%) [3]: 5%
Population Mitochondria Different-Phenotype (%) [3]: 1%
Population Mitotic Cells (%) [3]: 48% and 23%
Population Pyknosed Nuclei (%) [3]: 54%
Population Tubulin-Different-Phenotype (%) [3]: 8%
Total Cell Count [3]: 976 and 2548
Population Apoptotic (%) [4]: 48% and 100%
Population Fragmented Nuclei (%) [4]: 54% and 93%
Population Hoechst High Intensity Objects (%) [4]: 69% and 96%
Population Membrane Permeable-Phenotype (%) [4]: 12% and 0%
Population Mitochondria Different-Phenotype (%) [4]: 6% and 0%
Population Tubulin-Different-Phenotype (%) [4]: 3% and 0%
Population Fragmented Nuclei (%) [5]: 66% and 26%
Population Hoechst High Intensity Objects (%) [5]: 99% and 67%
Population Membrane Permeable-Phenotype (%) [5]: 0% and 1%
Population Mitochondria Different-Phenotype (%) [5]: 0%
Population Mitotic Cells (%) [5]: 100% and 57%
Population Pyknosed Nuclei (%) [5]: 33% and 40%
Population Tubulin-Different-Phenotype (%) [5]: 0%
Population Apoptotic (%) [6]: 37% and 100%
Population Fragmented Nuclei (%) [6]: 53% and 94%
Population Hoechst High Intensity Objects (%) [6]: 69% and 96%
Population Membrane Permeable-Phenotype (%) [6]: 25%
Population Mitochondria Different-Phenotype (%) [6]: 12%
Population Fragmented Nuclei (%) [7]: 0% and 19%
Population Hoechst High Intensity Objects (%) [7]: 100% and 68%
Population Membrane Permeable-Phenotype (%) [7]: 0% and 8%
Population Mitochondria Different-Phenotype (%) [7]: 0%
Population Tubulin-Different-Phenotype (%) [7]: 0%
Population Apoptotic (%) [8]: 54%
Population Fragmented Nuclei (%) [8]: 93% and 42%
Population Hoechst High Intensity Objects (%) [8]: 97% and 74%
Population Mitochondria Different-Phenotype (%) [8]: 7%
Population Mitotic Cells (%) [8]: 45%
Population Pyknosed Nuclei (%) [8]: 33%
Population Tubulin-Different-Phenotype (%) [8]: 11%

— ChEMBL document CHEMBL4689842, “EUbOPEN Chemogenomics Library wave 1” (2021)
